In ChEMBL document CHEMBL1255273, “Subacute toxicity of colistin methanesulfonate in rats: comparison of various intravenous dosage regimens” (Antimicrob Agents Chemother, 2008):

Assays:
Details in all cases: in vivo
Rattus norvegicus [1] = experiment: Nephrotoxicity in Sprague-Dawley rat assessed as occurrence of mild protein/cellular casts in proximal tubule at 30 mg/kg, iv every 12 hrs for 7 days; assay type: toxicity, organism-based; set-up: dose 30 mg/kg, route intravenous
Procedure, shortened: (§1)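 Sprague-Dawley rats (6 to 8 weeks old) were dosed for 7 days via a jugular vein cannula at 20 mg/kg/8 h (n = 9) or 30 mg/kg/12 h (n = 11), with a saline placebo group (n = 8). Kidneys were examined histologically post mortem by a blinded histologist. Lesion severity was graded 1+ (mild), 2+ (moderate) or 3+ (severe), and the number of animals showing each lesion was counted.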

Rattus norvegicus [2] = experiment: Nephrotoxicity in Sprague-Dawley rat assessed as occurrence of mild cortical proximal convoluted tubule necrosis at 30 mg/kg, iv every 12 hrs for 7 days; assay type: toxicity, organism-based; set-up: dose 30 mg/kg, route intravenous; procedure, shortened: as §1
Rattus norvegicus [3] = experiment: Nephrotoxicity in Sprague-Dawley rat assessed as occurrence of severe pallor of outer stripe of proximal tubule at 30 mg/kg, iv every 12 hrs for 7 days; assay type: toxicity, organism-based; set-up: dose 30 mg/kg, route intravenous; procedure, shortened: as §1
Rattus norvegicus [4] = experiment: Nephrotoxicity in Sprague-Dawley rat assessed as occurrence of mild nuclear pyknosis at 30 mg/kg, iv every 12 hrs for 7 days; assay type: toxicity, organism-based; set-up: dose 30 mg/kg, route intravenous; procedure, shortened: as §1
Rattus norvegicus [5] = experiment: Nephrotoxicity in Sprague-Dawley rat assessed as occurrence of mild interstitial nephritis at 30mg/kg, iv every 12 hrs for 7 days; assay type: toxicity, organism-based; procedure, shortened: as §1
Rattus norvegicus [6] = experiment: Nephrotoxicity in Sprague-Dawley rat assessed as occurrence of severe protein/cellular casts in proximal tubule at 150 mg/kg, iv every 12 hrs for 7 days; assay type: toxicity, organism-based; set-up: dose 150 mg/kg, route intravenous
Rattus norvegicus [7] = experiment: Nephrotoxicity in Sprague-Dawley rat assessed as occurrence of severe cortical proximal convoluted tubule necrosis at 150 mg/kg, iv every 12 hrs for 7 days; assay type: toxicity, organism-based; set-up: dose 150 mg/kg, route intravenous
Rattus norvegicus [8] = experiment: Nephrotoxicity in Sprague-Dawley rat assessed as occurrence of severe intracellular mineralization at 150 mg/kg, iv every 12 hrs for 7 days; assay type: toxicity, organism-based; set-up: dose 150 mg/kg, route intravenous
Rattus norvegicus [9] = experiment: Nephrotoxicity in Sprague-Dawley rat assessed as occurrence of severe nuclear pyknosis at 150 mg/kg, iv every 12 hrs for 7 days; assay type: toxicity, organism-based; set-up: dose 150 mg/kg, route intravenous
Rattus norvegicus [10] = experiment: Nephrotoxicity in Sprague-Dawley rat assessed as occurrence of mild protein/cellular casts in proximal tubule at 20 mg/kg, iv every 8 hrs for 7 days; assay type: toxicity, organism-based; set-up: dose 20 mg/kg, route intravenous; procedure, shortened: as §1
Rattus norvegicus [11] = experiment: Nephrotoxicity in Sprague-Dawley rat assessed as occurrence of moderate protein/cellular casts in proximal tubule at 30 mg/kg, iv every 12 hrs for 7 days; assay type: toxicity, organism-based; set-up: dose 30 mg/kg, route intravenous; procedure, shortened: as §1
Rattus norvegicus [12] = experiment: Nephrotoxicity in Sprague-Dawley rat assessed as occurrence of severe protein/cellular casts in proximal tubule at 30 mg/kg, iv every 12 hrs for 7 days; assay type: toxicity, organism-based; set-up: dose 30 mg/kg, route intravenous; procedure, shortened: as §1
Rattus norvegicus [13] = experiment: Nephrotoxicity in Sprague-Dawley rat assessed as occurrence of moderate cortical proximal convoluted tubule necrosis at 30 mg/kg, iv every 12 hrs for 7 days; assay type: toxicity, organism-based; set-up: dose 30 mg/kg, route intravenous; procedure, shortened: as §1
Rattus norvegicus [14] = experiment: Toxicity in Sprague-Dawley rat assessed as effect on food uptake at 20 mg/kg, iv every 8 hrs for 7 days; assay type: organism-based; set-up: dose 20 mg/kg, route intravenous
Procedure, shortened: (§2)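 Daily cage-side observations covered food and water intake, body weight, body surface temperature and general well-being. Sprague-Dawley rats (6 to 8 weeks old) were dosed via a jugular vein cannula for 7 days, with a saline placebo control. Groups were compared by analysis of variance.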

Rattus norvegicus [15] = experiment: Toxicity in Sprague-Dawley rat assessed as effect on food uptake at 30 mg/kg, iv every 12 hrs for 7 days; assay type: organism-based; set-up: dose 30 mg/kg, route intravenous; procedure, shortened: as §2
Rattus norvegicus [16] = experiment: Toxicity in Sprague-Dawley rat assessed as effect on water consumption at 20 mg/kg, iv every 8 hrs for 7 days; assay type: organism-based; set-up: dose 20 mg/kg, route intravenous; procedure, shortened: as §2
Rattus norvegicus [17] = experiment: Toxicity in Sprague-Dawley rat assessed as effect on water consumption at 30 mg/kg, iv every 12 hrs for 7 days; assay type: organism-based; set-up: dose 30 mg/kg, route intravenous; procedure, shortened: as §2
Rattus norvegicus [18] = experiment: Toxicity in Sprague-Dawley rat assessed as effect on body surface temperature at 20 mg/kg, iv every 8 hrs for 7 days; assay type: organism-based; set-up: dose 20 mg/kg, route intravenous; procedure, shortened: as §2
Rattus norvegicus [19] = experiment: Toxicity in Sprague-Dawley rat assessed as effect on body surface temperature at 30 mg/kg, iv every 12 hrs for 7 days; assay type: organism-based; set-up: dose 30 mg/kg, route intravenous; procedure, shortened: as §2
Rattus norvegicus [20] = experiment: Neurotoxicity in Sprague-Dawley rat assessed as decreased locomotor activity at 30 mg/kg, iv every 12 hrs for 2 days relative to control; assay type: toxicity, organism-based; set-up: dose 30 mg/kg, route intravenous
Procedure, shortened: (§3)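 Locomotor activity was recorded daily with a photobeam activity meter as part of a functional screening battery. Sprague-Dawley rats (6 to 8 weeks old) received 30 mg/kg/12 h via a jugular vein cannula for 7 days (n = 11), compared with saline placebo (n = 8). The treatment day was reported for each comparison.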

Rattus norvegicus [21] = experiment: Neurotoxicity in Sprague-Dawley rat assessed as decreased locomotor activity at 30 mg/kg, iv every 12 hrs for 6 days relative to control; assay type: toxicity, organism-based; set-up: dose 30 mg/kg, route intravenous; procedure, shortened: as §3
Rattus norvegicus [22] = experiment: Neurotoxicity in Sprague-Dawley rat assessed as effect on motor control at 20 mg/kg, iv every 8 hrs for 7 days; assay type: toxicity, organism-based; set-up: dose 20 mg/kg, route intravenous
Procedure, shortened: (§4)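 Motor control was tested daily by requiring each rat to walk for 5 min on a rotarod treadmill. Sprague-Dawley rats (6 to 8 weeks old) were dosed via a jugular vein cannula for 7 days, with a saline placebo control.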

Rattus norvegicus [23] = experiment: Neurotoxicity in Sprague-Dawley rat assessed as effect on motor control at 30 mg/kg, iv every 12 hrs for 7 days; assay type: toxicity, organism-based; set-up: dose 30 mg/kg, route intravenous; procedure, shortened: as §4
Rattus norvegicus [24] = experiment: Neurotoxicity in Sprague-Dawley rat assessed as effect on forelimb grip strength at 30 mg/kg, iv every 12 hrs for 7 days; assay type: toxicity, organism-based; set-up: dose 30 mg/kg, route intravenous
Procedure, shortened: (§5)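 Forelimb grip strength was tested daily using a horizontal retort stand. Each rat had to hang from the horizontal beam holding its own body weight to pass. Rats (Sprague-Dawley, 6 to 8 weeks old) were dosed via a jugular vein cannula for 7 days, with a saline placebo control.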

Rattus norvegicus [25] = experiment: Neurotoxicity in Sprague-Dawley rat assessed as effect on forelimb grip strength at 20 mg/kg, iv every 8 hrs for 7 days; assay type: toxicity, organism-based; set-up: dose 20 mg/kg, route intravenous; procedure, shortened: as §5

COLISTIMETHATE SODIUM
Activity (Rattus norvegicus [1]): Toxic | Activity (Rattus norvegicus [2]): Toxic | Activity (Rattus norvegicus [3]): Toxic | Activity (Rattus norvegicus [4]): Toxic | Activity (Rattus norvegicus [5]): Toxic | Activity (Rattus norvegicus [6]): Toxic | Activity (Rattus norvegicus [7]): Toxic | Activity (Rattus norvegicus [8]): Toxic | Activity (Rattus norvegicus [9]): Toxic | Activity (Rattus norvegicus [10]): Toxic | Activity (Rattus norvegicus [11]): Toxic | Activity (Rattus norvegicus [12]): Toxic | Activity (Rattus norvegicus [13]): Toxic | Activity (Rattus norvegicus [14]): Non-toxic | Activity (Rattus norvegicus [15]): Non-toxic | Activity (Rattus norvegicus [16]): Non-toxic | Activity (Rattus norvegicus [17]): Non-toxic | Activity (Rattus norvegicus [18]): Non-toxic | Activity (Rattus norvegicus [19]): Non-toxic | Activity (Rattus norvegicus [20]): Toxic | Activity (Rattus norvegicus [21]): Toxic | Activity (Rattus norvegicus [22]): Non-toxic | Activity (Rattus norvegicus [23]): Non-toxic | Activity (Rattus norvegicus [24]): Non-toxic | Activity (Rattus norvegicus [25]): Non-toxic
